For experiment [1], the target named is T1, Beta-mannosidase (Rattus norvegicus, UniProt Q4FZV0).
T1 sequence (Q4FZV0 whole entry): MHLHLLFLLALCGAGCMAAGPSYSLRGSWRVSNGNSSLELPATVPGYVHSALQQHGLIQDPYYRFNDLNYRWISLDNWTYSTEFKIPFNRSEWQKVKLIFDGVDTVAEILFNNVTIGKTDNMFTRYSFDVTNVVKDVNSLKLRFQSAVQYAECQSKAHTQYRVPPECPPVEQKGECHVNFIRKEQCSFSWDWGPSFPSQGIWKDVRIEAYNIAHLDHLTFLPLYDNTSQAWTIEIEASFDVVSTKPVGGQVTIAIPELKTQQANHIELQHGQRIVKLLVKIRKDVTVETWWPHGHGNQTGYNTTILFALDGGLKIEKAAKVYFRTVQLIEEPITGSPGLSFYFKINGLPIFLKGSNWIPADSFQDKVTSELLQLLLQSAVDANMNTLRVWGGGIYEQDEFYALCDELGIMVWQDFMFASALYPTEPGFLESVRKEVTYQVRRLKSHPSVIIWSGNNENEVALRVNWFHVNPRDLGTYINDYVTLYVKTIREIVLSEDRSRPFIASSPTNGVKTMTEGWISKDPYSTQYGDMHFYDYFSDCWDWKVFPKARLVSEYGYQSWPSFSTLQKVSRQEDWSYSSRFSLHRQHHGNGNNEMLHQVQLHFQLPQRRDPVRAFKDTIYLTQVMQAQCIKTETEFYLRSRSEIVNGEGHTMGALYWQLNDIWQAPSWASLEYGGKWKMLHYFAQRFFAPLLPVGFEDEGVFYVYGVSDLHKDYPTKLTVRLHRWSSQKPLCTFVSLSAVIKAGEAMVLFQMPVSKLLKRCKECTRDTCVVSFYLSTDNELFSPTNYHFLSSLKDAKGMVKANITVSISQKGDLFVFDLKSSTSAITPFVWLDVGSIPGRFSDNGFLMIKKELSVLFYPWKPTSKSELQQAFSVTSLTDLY
As to the kind of experiment: Inhibition of rat epididymis beta-mannosidase assessed as p-nitrophenol release by spectrophotometrically.

The nature of experiment [2]: Inhibition of rice alpha-glucosidase assessed as glucose release by Glucose B-test. Also noted: species or system Oryza sativa. Put shortly:
(§1)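 Disaccharide substrate suited to each enzyme, at that enzyme's optimum pH. Released D-glucose was measured colorimetrically with the Glucose B-test.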

For experiment [3], the target named is T2, Tissue alpha-L-fucosidase (Bos taurus) (UniProt Q2KIM0).
T2 sequence (whole entry): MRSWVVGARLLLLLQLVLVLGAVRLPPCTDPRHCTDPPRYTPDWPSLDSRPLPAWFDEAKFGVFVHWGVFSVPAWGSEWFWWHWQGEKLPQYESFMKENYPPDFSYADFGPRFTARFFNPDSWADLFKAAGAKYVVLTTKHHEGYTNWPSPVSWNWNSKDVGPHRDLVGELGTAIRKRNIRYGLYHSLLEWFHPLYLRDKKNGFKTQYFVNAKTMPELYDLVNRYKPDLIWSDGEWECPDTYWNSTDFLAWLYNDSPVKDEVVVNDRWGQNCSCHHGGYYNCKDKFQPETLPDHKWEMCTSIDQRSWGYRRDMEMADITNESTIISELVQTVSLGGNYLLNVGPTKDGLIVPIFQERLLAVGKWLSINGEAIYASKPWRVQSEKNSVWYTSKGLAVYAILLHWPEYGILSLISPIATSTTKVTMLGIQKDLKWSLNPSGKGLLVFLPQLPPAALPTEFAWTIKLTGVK
The experiment can be described thus: Inhibition of bovine epididymis alpha-L-fucosidase assessed as p-nitrophenol release at 1000 uM by spectrophotometrically. Put shortly: (§2)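 Assayed with the appropriate p-nitrophenyl glycoside substrate at each enzyme's optimum pH.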

Experiment [4] in a line: Inhibition of Aspergillus niger amyloglucosidase assessed as glucose release by Glucose B-test. Put shortly: as §1
A short description of experiment [5]: Inhibition of rat epididymis alpha-mannosidase assessed as p-nitrophenol release by spectrophotometrically.
The target of experiment [6] is T3, Beta-galactosidase (Bos taurus) (UniProt Q58D55).
T3 sequence (whole entry): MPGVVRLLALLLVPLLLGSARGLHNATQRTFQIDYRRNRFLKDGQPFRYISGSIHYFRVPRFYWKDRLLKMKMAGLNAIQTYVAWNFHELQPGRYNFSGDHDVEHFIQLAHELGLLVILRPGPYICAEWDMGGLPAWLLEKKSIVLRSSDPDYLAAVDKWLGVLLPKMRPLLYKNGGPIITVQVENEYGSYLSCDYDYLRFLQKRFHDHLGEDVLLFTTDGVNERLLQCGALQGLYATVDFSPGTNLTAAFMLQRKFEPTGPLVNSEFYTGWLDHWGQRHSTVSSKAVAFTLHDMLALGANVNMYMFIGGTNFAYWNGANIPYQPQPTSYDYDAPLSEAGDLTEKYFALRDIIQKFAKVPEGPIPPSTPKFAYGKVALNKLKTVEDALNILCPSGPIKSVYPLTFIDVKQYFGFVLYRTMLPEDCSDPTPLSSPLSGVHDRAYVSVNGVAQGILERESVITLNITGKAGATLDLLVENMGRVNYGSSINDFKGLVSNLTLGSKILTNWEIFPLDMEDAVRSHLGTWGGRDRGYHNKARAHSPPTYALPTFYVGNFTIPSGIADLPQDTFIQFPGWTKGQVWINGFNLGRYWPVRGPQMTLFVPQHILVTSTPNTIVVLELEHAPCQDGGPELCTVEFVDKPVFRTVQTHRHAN
The experiment can be described thus: Inhibition of bovine liver beta-galactosidase assessed as p-nitrophenol release at 1000 uM by spectrophotometrically. Put shortly:
as §2

A short description of experiment [7]: Inhibition of yeast isomaltase alpha-glucosidase assessed as glucose release by Glucose B-test.
Experiment [8] concerns the target Alpha-galactosidase (Coffea arabica) (UniProt Q42656). As to the kind of experiment: Inhibition of coffee bean alpha-galactosidase assessed as p-nitrophenol release at 1000 uM by spectrophotometrically. Put shortly:
as §2

For experiment [9], the target named is Alpha-glucosidase MAL62 (Saccharomyces cerevisiae, UniProt P07265). The experiment can be described thus: Inhibition of yeast maltase alpha-glucosidase assessed as glucose release by Glucose B-test.
The target of experiment [10] is T4, Uncharacterized protein (Sus scrofa, UniProt I3LIR5).
T4 sequence (I3LIR5 whole entry): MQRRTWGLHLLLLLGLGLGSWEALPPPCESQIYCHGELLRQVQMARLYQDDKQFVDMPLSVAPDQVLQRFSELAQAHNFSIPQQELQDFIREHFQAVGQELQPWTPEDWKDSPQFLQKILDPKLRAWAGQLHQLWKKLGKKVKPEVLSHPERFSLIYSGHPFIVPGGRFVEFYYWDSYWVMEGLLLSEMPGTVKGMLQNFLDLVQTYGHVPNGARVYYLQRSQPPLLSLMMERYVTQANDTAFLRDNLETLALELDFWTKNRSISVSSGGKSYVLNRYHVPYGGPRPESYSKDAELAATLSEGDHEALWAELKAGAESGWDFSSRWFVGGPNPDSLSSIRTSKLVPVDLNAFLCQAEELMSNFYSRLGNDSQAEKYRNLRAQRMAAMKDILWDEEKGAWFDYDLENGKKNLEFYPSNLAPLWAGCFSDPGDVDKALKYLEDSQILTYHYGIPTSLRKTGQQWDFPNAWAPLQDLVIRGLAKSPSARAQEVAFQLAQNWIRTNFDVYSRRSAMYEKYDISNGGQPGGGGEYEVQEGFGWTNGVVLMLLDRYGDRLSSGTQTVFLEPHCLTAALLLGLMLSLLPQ
The experiment can be described thus: Inhibition of pig kidney trehalase assessed as p-nitrophenol release by spectrophotometrically.

Experiment [11] can be described thus: Inhibition of yeast alpha-glucosidase assessed as p-nitrophenol release by spectrophotometrically. Further details: species or system Saccharomyces cerevisiae. Put shortly: as §2
Experiment [12] addresses T5, Sucrase-isomaltase, intestinal (Rattus norvegicus, UniProt P23739). The experiment can be described thus: Inhibition of rat intestinal isomaltase assessed as glucose release by Glucose B-test.
For experiment [13], the target named is Lysosomal alpha-glucosidase (Rattus norvegicus) (UniProt Q6P7A9). The experiment can be described thus: Inhibition of rat intestinal maltase assessed as glucose release at 1000 uM by Glucose B-test. Put shortly: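 Enzyme source was brush border membranes prepared from rat small intestine. Maltase, sucrase and isomaltase activities were read with the matching disaccharide substrate at each enzyme's optimum pH, and liberated D-glucose was quantified colorimetrically by Glucose B-test.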

Experiment [14] is filed under the species Rattus norvegicus. As to the kind of experiment: Inhibition of rat epididymis alpha-mannosidase assessed as p-nitrophenol release at 1000 uM by spectrophotometrically.
The target of experiment [15] is Alpha-galactosidase (Coffea arabica, UniProt Q42656). The experiment can be described thus: Inhibition of coffee bean alpha-galactosidase assessed as p-nitrophenol release by spectrophotometrically. Put shortly:
as §2

Experiment [16] concerns Oryza sativa. The experiment can be described thus: Inhibition of rice alpha-glucosidase assessed as glucose release at 1000 uM by Glucose B-test. Put shortly:
as §1

The target of experiment [17] is T6, Uncharacterized protein (Sus scrofa) (UniProt I3LIR5).
T6 sequence (whole entry): T4 sequence (I3LIR5 whole entry)
The experiment can be described thus: Inhibition of pig kidney trehalase assessed as p-nitrophenol release at 1000 uM by spectrophotometrically.

Experiment [18] deals with T5, Sucrase-isomaltase, intestinal. The experiment can be described thus: Inhibition of rat intestinal sucrase assessed as glucose release by Glucose B-test.
Experiment [19] addresses T7, Beta-mannosidase (Rattus norvegicus) (UniProt Q4FZV0).
T7 sequence (whole entry): T1 sequence (Q4FZV0 whole entry)
As to the kind of experiment: Inhibition of rat epididymis beta-mannosidase assessed as p-nitrophenol release at 1000 uM by spectrophotometrically.

pIC50: −log10 of the molar value. Some results are limits rather than exact numbers.

Alpha-glucosidase MAL62, sequence (P07265 whole entry): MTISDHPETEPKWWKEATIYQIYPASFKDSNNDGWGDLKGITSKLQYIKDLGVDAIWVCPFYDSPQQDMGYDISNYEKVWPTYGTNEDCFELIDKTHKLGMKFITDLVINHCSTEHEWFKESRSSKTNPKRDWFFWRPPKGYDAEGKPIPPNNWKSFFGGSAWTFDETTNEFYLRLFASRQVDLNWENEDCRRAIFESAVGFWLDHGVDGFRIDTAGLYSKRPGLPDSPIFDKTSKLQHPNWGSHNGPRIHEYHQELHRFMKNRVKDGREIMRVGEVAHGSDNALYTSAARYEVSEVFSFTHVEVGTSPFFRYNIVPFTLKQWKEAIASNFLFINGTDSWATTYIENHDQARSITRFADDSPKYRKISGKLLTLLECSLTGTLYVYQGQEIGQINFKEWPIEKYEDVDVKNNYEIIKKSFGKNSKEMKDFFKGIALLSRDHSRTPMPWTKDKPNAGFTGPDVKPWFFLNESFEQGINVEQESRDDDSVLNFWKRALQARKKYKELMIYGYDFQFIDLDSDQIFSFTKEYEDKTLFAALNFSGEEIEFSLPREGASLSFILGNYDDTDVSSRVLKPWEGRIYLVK
T5 sequence (P23739 1-1013 limits assumed): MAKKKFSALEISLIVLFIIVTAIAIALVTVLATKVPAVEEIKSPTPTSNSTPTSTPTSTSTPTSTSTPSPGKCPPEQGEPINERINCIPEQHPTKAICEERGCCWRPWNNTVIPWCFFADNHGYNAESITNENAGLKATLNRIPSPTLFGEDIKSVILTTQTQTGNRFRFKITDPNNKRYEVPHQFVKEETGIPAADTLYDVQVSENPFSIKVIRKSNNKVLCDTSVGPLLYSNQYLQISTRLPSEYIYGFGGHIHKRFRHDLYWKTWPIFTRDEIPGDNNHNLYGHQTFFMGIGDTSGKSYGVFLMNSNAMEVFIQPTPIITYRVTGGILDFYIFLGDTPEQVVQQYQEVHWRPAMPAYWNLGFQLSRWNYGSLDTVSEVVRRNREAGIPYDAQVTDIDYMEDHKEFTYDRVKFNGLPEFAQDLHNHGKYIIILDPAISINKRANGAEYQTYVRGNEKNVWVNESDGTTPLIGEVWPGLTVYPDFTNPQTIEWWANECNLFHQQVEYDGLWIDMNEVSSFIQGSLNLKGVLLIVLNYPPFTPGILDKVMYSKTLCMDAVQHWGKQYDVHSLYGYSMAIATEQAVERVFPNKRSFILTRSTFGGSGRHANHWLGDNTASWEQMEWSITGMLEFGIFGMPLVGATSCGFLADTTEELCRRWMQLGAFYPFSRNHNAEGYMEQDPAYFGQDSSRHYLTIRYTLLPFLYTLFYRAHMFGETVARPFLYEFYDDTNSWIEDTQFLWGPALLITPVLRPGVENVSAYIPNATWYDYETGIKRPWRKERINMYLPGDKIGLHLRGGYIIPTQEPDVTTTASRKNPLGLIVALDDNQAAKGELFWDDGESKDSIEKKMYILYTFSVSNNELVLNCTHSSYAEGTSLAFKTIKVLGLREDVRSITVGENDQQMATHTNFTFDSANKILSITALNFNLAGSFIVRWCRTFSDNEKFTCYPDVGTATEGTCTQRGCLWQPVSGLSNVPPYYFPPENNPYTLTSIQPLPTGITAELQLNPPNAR
T5 sequence (P23739 1014-1841 limits assumed): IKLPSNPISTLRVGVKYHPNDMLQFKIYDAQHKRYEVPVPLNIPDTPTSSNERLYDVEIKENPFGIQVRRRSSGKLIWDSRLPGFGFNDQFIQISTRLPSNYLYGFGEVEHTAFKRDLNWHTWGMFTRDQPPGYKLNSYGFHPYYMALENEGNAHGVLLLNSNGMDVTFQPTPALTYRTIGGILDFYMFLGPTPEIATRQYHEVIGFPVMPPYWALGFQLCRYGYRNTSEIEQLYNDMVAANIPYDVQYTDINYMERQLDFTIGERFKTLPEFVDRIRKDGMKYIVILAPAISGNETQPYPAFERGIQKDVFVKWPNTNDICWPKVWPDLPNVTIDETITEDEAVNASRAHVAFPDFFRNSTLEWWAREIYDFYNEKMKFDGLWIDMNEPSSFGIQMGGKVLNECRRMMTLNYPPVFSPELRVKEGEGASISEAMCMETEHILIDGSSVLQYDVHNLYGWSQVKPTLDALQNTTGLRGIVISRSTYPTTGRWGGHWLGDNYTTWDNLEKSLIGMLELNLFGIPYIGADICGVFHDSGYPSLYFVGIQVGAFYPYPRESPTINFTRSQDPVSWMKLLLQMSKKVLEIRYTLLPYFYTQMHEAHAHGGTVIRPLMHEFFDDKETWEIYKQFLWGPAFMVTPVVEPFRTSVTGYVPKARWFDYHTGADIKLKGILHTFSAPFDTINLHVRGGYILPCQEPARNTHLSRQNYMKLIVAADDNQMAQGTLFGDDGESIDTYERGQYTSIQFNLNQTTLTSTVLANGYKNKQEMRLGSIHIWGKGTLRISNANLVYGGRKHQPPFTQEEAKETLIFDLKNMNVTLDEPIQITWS
Alpha-galactosidase, sequence (Q42656 whole entry): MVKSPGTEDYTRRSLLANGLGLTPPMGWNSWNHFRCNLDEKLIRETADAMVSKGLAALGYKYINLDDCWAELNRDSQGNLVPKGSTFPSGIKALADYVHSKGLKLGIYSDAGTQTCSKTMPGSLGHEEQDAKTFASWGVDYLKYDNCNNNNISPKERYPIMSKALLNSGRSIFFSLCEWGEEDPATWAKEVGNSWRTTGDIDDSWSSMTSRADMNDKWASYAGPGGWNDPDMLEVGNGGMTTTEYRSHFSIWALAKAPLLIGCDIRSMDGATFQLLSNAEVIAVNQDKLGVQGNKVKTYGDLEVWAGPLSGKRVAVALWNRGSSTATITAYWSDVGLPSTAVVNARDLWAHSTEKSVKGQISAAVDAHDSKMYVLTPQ
Lysosomal alpha-glucosidase (Rattus norvegicus), sequence (Q6P7A9 whole entry): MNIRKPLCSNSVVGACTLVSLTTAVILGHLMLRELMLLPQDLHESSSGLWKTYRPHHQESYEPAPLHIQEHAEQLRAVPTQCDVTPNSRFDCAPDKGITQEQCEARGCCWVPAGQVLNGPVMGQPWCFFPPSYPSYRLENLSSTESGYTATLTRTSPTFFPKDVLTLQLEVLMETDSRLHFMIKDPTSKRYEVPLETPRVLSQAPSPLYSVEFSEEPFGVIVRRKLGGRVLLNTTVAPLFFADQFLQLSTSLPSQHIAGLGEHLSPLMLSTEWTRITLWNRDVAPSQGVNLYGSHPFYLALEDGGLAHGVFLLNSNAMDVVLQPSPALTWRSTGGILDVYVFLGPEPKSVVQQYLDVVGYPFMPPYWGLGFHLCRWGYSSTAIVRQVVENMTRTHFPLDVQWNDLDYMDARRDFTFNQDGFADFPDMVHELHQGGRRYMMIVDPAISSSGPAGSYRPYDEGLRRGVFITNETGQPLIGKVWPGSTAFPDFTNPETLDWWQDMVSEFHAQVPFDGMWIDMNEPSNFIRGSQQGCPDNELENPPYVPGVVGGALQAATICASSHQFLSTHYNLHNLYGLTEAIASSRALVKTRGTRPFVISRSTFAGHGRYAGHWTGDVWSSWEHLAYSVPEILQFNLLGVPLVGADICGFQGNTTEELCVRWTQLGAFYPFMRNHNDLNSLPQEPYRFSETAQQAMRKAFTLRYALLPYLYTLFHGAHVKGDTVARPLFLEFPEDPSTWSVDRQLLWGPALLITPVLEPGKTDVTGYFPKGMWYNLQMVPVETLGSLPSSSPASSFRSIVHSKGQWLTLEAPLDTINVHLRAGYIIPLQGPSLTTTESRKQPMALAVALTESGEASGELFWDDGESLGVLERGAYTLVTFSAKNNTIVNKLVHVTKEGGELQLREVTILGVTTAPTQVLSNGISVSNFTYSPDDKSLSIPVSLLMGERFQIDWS
Alpha-galactosidase (Coffea arabica), sequence (Q42656 16-378 limits assumed): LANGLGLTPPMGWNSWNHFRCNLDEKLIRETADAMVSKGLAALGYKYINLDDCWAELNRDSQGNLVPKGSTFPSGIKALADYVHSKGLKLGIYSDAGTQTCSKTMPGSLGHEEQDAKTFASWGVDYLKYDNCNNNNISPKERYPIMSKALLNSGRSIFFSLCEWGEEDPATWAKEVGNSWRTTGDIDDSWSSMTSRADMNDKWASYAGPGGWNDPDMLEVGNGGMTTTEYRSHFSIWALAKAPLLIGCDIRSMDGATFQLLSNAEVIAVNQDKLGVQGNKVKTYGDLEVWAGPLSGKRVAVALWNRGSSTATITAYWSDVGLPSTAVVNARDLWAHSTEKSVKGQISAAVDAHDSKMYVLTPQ

On to `OC[C@H]1NC[C@@H](O)[C@@H]1O`, for which the negative-log IC50 (pIC50) (usually the IC50 on a negative log10 scale, so that one unit is a factor of ten) in [1] is 3.54; in [2], 3.92; in experiment [4] it was 3.40; in experiment [5], 3.82; in [7], 6.96; in [9], 6.08. Besides, the pIC50 is 5.60 in experiment [10] and 5.92 in experiment [11]. Also, the inhibition in experiment [3], in [6] and in [8] was less than 50% each time.

`OCCN1C[C@@H](O)[C@H](O)[C@H]1CO`: the pIC50 in [12] is 4.08; in [4] it was 3.21; in experiment [7], 4.92; in experiment [9] it was 4.11; in experiment [15], 3.15; in experiment [11], 3.54. In [18], the pIC50 is 3.60. The inhibition in experiment [3], in experiment [13], in experiment [6], in experiment [14], in experiment [16] and in experiment [17] was less than 50% each time. Besides, in experiment [19], the inhibition (as a rule, the percentage by which the read-out fell short of the control) is less than 50%.

The values are drawn from ChEMBL document CHEMBL1148104, “New sugar-mimic alkaloids from the pods of Angylocalyx pynaertii” (J Nat Prod, 2002).
